Measured values published in ChEMBL document CHEMBL4725436, “Gibberellin JRA-003: A Selective Inhibitor of Nuclear Translocation of IKKα” (ACS Med Chem Lett, 2020).

Tests used:
[1] = system: Hs-578T; experiment: Cytotoxicity against human Hs-578T cells assessed as reduction in cell viability measured after 24 hrs by CellTiter-Glo luminescent assay; assay type: functional, cell-based
How it was run: (§1)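 High-throughput viability screen of test agents across a panel of 22 cancerous and noncancerous human cell lines. Viability was read by CellTiter-Glo luminescence.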

[2] = system: SUD4; experiment: Cytotoxicity against human SU-DHL-4 cells assessed as reduction in cell viability measured after 24 hrs by CellTiter-Glo luminescent assay; assay type: functional, cell-based; conditions: SU-DHL-4, 24 h; how it was run: as §1
[3] = Cytotoxicity against human Hs578Bst cells assessed as reduction in cell viability measured after 24 hrs by CellTiter-Glo luminescent assay; assay type: cell-based; how it was run: as §1
[4] = Cytotoxicity against human Hs895T cells assessed as reduction in cell viability measured after 24 hrs by CellTiter-Glo luminescent assay; assay type: functional, cell-based; how it was run: as §1
[5] = system: NCI-H446; experiment: Cytotoxicity against human NCI-H446 cells assessed as reduction in cell viability measured after 24 hrs by CellTiter-Glo luminescent assay; assay type: functional, cell-based; conditions: NCI-H446, 24 h; how it was run: as §1
[6] = system: HEK-293T; experiment: Cytotoxicity against human HEK293T cells assessed as reduction in cell viability measured after 24 hrs by CellTiter-Glo luminescent assay; assay type: cell-based; how it was run: as §1
[7] = system: RCK8; experiment: Cytotoxicity against human RC-K8 cells assessed as reduction in cell viability measured after 24 hrs by CellTiter-Glo luminescent assay; assay type: functional, cell-based; conditions: RCK8, 24 h; how it was run: as §1
[8] = Cytotoxicity against human Hs895SK cells assessed as reduction in cell viability measured after 24 hrs by CellTiter-Glo luminescent assay; assay type: cell-based; conditions: Hs 895.Sk; how it was run: as §1
[9] = system: CA46; experiment: Cytotoxicity against human CA46 cells assessed as reduction in cell viability measured after 24 hrs by CellTiter-Glo luminescent assay; assay type: functional, cell-based; conditions: CA46, 24 h; how it was run: as §1
[10] = Inhibition of IKKalpha/IKKbeta in human HEK293T cells transfected with firefly luciferase gene assessed as inhibition of TNF-alpha-stimulated NF-kappaB signalling preincubated for 1 hr followed by TNF alpha stimulation measured after 3 hrs by luciferase reporter gene assay; assay type: cell-based; conditions: HEK-293T
How it was run: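 Commercial NF-κB-driven luciferase reporter assay in HEK 293T cells stimulated with TNFα. EC50 was derived from the luminescence readout.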

[11] = system: PSN1; experiment: Cytotoxicity against human PSN1 cells assessed as reduction in cell viability measured after 24 hrs by CellTiter-Glo luminescent assay; assay type: functional, cell-based; conditions: PSN1, 24 h; how it was run: as §1
[12] = Cytotoxicity against human Hs888Lu cells assessed as reduction in cell viability measured after 24 hrs by CellTiter-Glo luminescent assay; assay type: cell-based; how it was run: as §1
[13] = Toxicity in po dosed rat; assay type: organism-based; conditions: in vivo
[14] = system: HCC1599; experiment: Cytotoxicity against human HCC1599 cells assessed as reduction in cell viability measured after 24 hrs by CellTiter-Glo luminescent assay; assay type: functional, cell-based; conditions: HCC1599, 24 h; how it was run: as §1

With `C=C1C[C@]23C[C@@]1(O)CC[C@H]2[C@@]12C=C[C@H](O)[C@@](C)(C(=O)O1)[C@H]2[C@@H]3C(=O)O` [GIBBERELLIN A3] the IC50 [1] was over 10 µM, the IC50 [2] was over 10 µM and the IC50 [3] was over 10 µM. The IC50 [4] was over 10 µM, the IC50 [5] was over 10 µM and the IC50 [6] was over 10 µM. For the same molecule, the IC50 [7] was over 10 µM, the IC50 [8] was over 10 µM and the IC50 [9] was over 10 µM. The EC50 [10] was over 100 µM, the IC50 [11] was over 10 µM and the IC50 [12] was over 10 µM. For the same molecule, the LD50 [13] was 6300 mg/kg and the IC50 [14] was over 10 µM.
In the case of `C=C1[C@@H](O)[C@]23C[C@@]1(O)CC[C@@H]2c1cccc(C)c1[C@@H]3C(=O)OC`, the IC50 [1] is reported as over 10 µM, the IC50 [2] is reported as over 10 µM and the IC50 [3] is reported as over 10 µM. For the same molecule, the IC50 [4] was over 10 µM, the IC50 [5] was over 10 µM and the IC50 [6] was over 10 µM. For the same molecule, the IC50 [7] was over 10 µM, the IC50 [8] was over 10 µM and the IC50 [9] was over 10 µM. It also gave an EC50 [10] of over 100 µM, an IC50 [11] of over 10 µM and an IC50 [12] of over 10 µM. It also gave an IC50 [14] of over 10 µM.
Molecule `C=C1[C@@H](O)[C@]23C[C@@]1(O)CC[C@H]2[C@@]12C=C[C@H](O)[C@@](C)(C(=O)O1)[C@H]2[C@@H]3C(=O)OC` has an IC50 [1] of over 10 µM, an IC50 [2] of over 10 µM and an IC50 [3] of over 10 µM. For the same molecule, the IC50 [4] was over 10 µM, the IC50 [5] was over 10 µM and the IC50 [6] was over 10 µM. It also gave an IC50 [7] of over 10 µM, an IC50 [8] of over 10 µM and an IC50 [9] of over 10 µM. The EC50 [10] was over 100 µM, the IC50 [11] was over 10 µM and the IC50 [12] was over 10 µM. For the same molecule, the IC50 [14] was over 10 µM.
With `C=C1C[C@]23C[C@@]1(O)CC[C@H]2c1ccc(O/C=C/C(=O)OC)c(C)c1[C@@H]3C(=O)OC` the IC50 [1] was over 10 µM, the IC50 [2] was over 10 µM and the IC50 [3] was over 10 µM. The IC50 [4] was over 10 µM, the IC50 [5] was over 10 µM and the IC50 [6] was over 10 µM. The IC50 [7] was over 10 µM, the IC50 [8] was over 10 µM and the IC50 [9] was over 10 µM. For the same molecule, the EC50 [10] was over 100 µM, the IC50 [11] was over 10 µM and the IC50 [12] was over 10 µM. It also gave an IC50 [14] of over 10 µM.
`C=C1C[C@]23C[C@@]1(O)CC[C@H]2c1cc2c(C(=O)OC)coc2c(C)c1[C@@H]3C(=O)OC` showed an IC50 [1] of over 10 µM, an IC50 [2] of over 10 µM and an IC50 [3] of over 10 µM. It also gave an IC50 [4] of over 10 µM, an IC50 [5] of over 10 µM and an IC50 [6] of over 10 µM. It also gave an IC50 [7] of over 10 µM, an IC50 [8] of over 10 µM and an IC50 [9] of over 10 µM. The EC50 [10] was over 100 µM, the IC50 [11] was over 10 µM and the IC50 [12] was over 10 µM. It also gave an IC50 [14] of over 10 µM.
